Experimental data: ChEMBL document CHEMBL5724801, “EUbOPEN Chemogenomics Library - Multiplex” (2024)
Several values for one entry are separate records, joined by “and”; a condition that tells them apart may be missing. Equal values may be shown once.

Tested on: U2OS
Assay: Multiplex assay against U2OS
Format: toxicity, cell-based
Details: human
Method in brief: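 Imaging took place on a CQ1 microscope at 37°C and 5% CO2 once compound had been added to live cells stained at seeding with Hoechst33342, BioTracker Green Microtubule Cytoskeleton Dye, MitoTracker Red and Annexin V Alexa Fluor 680. CellPathfinder machine-learning gating classed cells as Hoechst high-intensity objects or normal cells, classed normal cells as having healthy, pyknosed or fragmented nuclei, and classed pyknosed cells as mitotic or apoptotic. Tubulin, mitochondrial-mass and membrane-permeability phenotypes are per cents of the healthy-nucleus cells.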

[1] = 12 h, 1 µM, compound concentration 1 uM
[2] = 12 h, 10 µM, compound concentration 10 uM
[3] = 24 h, 1 µM, compound concentration 1 uM
[4] = 24 h, 10 µM, compound concentration 10 uM
[5] = 48 h, 1 µM, compound concentration 1 uM
[6] = 48 h, 10 µM, compound concentration 10 uM

## COCCn1c(C)c(C)s/c1=N\C(=O)C1C(C)(C)C1(C)C
[1]
  Population Apoptotic (%): 88% and 71%
  Population Fragmented Nuclei (%): 24% and 20%
  Population Healthy Nuclei (%): 69% and 74%
  Population Hoechst High Intensity Objects (%): 0%
  Population Membrane Permeable-Phenotype (%): 8% and 11%
  Population Mitochondria Different-Phenotype (%): 1% and 3%
  Population Mitotic Cells (%): 11% and 28%
  Population Normal (%): 99% and 100%
  Population Pyknosed Nuclei (%): 6% and 5%
  Population Tubulin-Different-Phenotype (%): 3% and 5%
  Total Cell Count: 271 and 135
[2]
  Population Apoptotic (%): 73% and 80%
  Population Fragmented Nuclei (%): 33% and 20%
  Population Healthy Nuclei (%): 52% and 68%
  Population Hoechst High Intensity Objects (%): 2% and 0%
  Population Membrane Permeable-Phenotype (%): 10% and 9%
  Population Mitochondria Different-Phenotype (%): 4% and 3%
  Population Mitotic Cells (%): 26% and 20%
  Population Normal (%): 97% and 100%
  Population Pyknosed Nuclei (%): 13% and 11%
  Population Tubulin-Different-Phenotype (%): 5% and 4%
  Total Cell Count: 220 and 135
[3]
  Population Apoptotic (%): 89% and 83%
  Population Fragmented Nuclei (%): 18%
  Population Healthy Nuclei (%): 75% and 77%
  Population Hoechst High Intensity Objects (%): 0%
  Population Membrane Permeable-Phenotype (%): 5% and 9%
  Population Mitochondria Different-Phenotype (%): 3%
  Population Mitotic Cells (%): 10% and 16%
  Population Normal (%): 99%
  Population Pyknosed Nuclei (%): 6% and 3%
  Population Tubulin-Different-Phenotype (%): 2% and 4%
  Total Cell Count: 314 and 157
[4]
  Population Apoptotic (%): 80% and 88%
  Population Fragmented Nuclei (%): 28% and 21%
  Population Healthy Nuclei (%): 58% and 66%
  Population Hoechst High Intensity Objects (%): 1%
  Population Membrane Permeable-Phenotype (%): 8% and 10%
  Population Mitochondria Different-Phenotype (%): 8% and 1%
  Population Mitotic Cells (%): 19% and 11%
  Population Normal (%): 98%
  Population Pyknosed Nuclei (%): 12%
  Population Tubulin-Different-Phenotype (%): 2% and 9%
  Total Cell Count: 257 and 141
[5]
  Population Apoptotic (%): 94% and 100%
  Population Fragmented Nuclei (%): 12% and 15%
  Population Healthy Nuclei (%): 79%
  Population Hoechst High Intensity Objects (%): 1%
  Population Membrane Permeable-Phenotype (%): 5% and 9%
  Population Mitochondria Different-Phenotype (%): 2% and 1%
  Population Mitotic Cells (%): 5% and 0%
  Population Normal (%): 98%
  Population Pyknosed Nuclei (%): 8% and 4%
  Population Tubulin-Different-Phenotype (%): 4% and 5%
  Total Cell Count: 459 and 218
[6]
  Population Apoptotic (%): 81% and 96%
  Population Fragmented Nuclei (%): 22% and 15%
  Population Healthy Nuclei (%): 62% and 71%
  Population Hoechst High Intensity Objects (%): 2% and 1%
  Population Membrane Permeable-Phenotype (%): 11% and 4%
  Population Mitochondria Different-Phenotype (%): 4%
  Population Normal (%): 97% and 98%
  Population Pyknosed Nuclei (%): 14% and 12%
  Population Tubulin-Different-Phenotype (%): 5% and 2%
  Total Cell Count: 305 and 206
